# Experimental data pooled from the literature.
# Compare with care: the assays were run in different laboratories.
# Target: Mitogen-activated protein kinase kinase kinase 7 (MAP3K7, Homo sapiens, UniProt O43318)
# Residues used in one study (O43318 1-606): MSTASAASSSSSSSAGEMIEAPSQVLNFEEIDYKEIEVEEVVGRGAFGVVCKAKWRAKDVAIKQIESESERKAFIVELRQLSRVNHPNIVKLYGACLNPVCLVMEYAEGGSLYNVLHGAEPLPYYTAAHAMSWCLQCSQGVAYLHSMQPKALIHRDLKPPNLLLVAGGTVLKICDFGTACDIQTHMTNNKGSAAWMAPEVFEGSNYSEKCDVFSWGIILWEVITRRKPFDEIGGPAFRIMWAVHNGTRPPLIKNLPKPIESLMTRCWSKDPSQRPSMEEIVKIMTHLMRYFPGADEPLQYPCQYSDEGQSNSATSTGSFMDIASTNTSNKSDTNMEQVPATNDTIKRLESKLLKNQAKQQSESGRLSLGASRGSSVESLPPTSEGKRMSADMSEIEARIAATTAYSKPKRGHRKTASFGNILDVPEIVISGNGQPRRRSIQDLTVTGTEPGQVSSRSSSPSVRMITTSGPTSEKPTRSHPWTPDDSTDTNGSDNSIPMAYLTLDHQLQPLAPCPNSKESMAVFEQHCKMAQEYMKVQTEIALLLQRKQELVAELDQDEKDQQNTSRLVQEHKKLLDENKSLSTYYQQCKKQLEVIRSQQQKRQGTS
Compound,assay,conditions,remaining binding [%]
CN(C)c1nccc(-c2cnc3ncccn23)n1,binding,1 µM,36
O=C(NCc1ncc(C(F)(F)F)cc1Cl)c1ccc2c(c1)C1(CCS(=O)(=O)CC1)[C@H](C1CC1)N2S(=O)(=O)c1ccc(F)cc1,"cell-free assay, competition with immobilised ligand",1 µM,80
O=C(c1ccc(Nc2ncc(Cl)c(-c3ccc(Cl)s3)n2)cc1)N1CCC(N2CCCC2)CC1,"binding, competition with immobilised ligand",1 µM,0
C[C@@H](c1cccc(C#N)c1)n1cc(Cl)cc(C(N)=O)c1=N,"cell-free assay, competition with immobilised ligand",1 µM,100
O=C(NCC1CCOCC1)c1n[nH]cc1NC(=O)c1c(F)cccc1F,"binding, competition with immobilised ligand",1 µM,73
CNC(=O)[C@@H]1CC[C@@H](n2c(-c3ccc4cnccc4c3)nc3ccc(C(=O)NCc4cccc(C(N)=O)c4)cc32)C1,"binding, competition with immobilised ligand",1 µM,100
C[C@H]1CCN(c2nccc(-c3cnn4ncccc34)n2)C1,binding,1 µM,71
COc1cnc(Nc2cccc(S(N)(=O)=O)c2)nc1N1CCN(c2ccccc2)C(=O)C1,"binding, competition with immobilised ligand",1 µM,74
N[C@H]1CCN(c2nccc(-c3cnn4ncccc34)n2)C1,binding,1 µM,100
C=CC(=O)N1CCC(C(=O)NCC(=O)N2CCN(c3nc(-c4cnc(N)nc4C(F)F)nc(N4CCOCC4)n3)CC2)CC1,"binding, competition with immobilised ligand",1 µM,100
CN(C)c1ncc(F)c(-c2cnn3ncccc23)n1,binding,1 µM,98
FC(F)(F)Oc1cccc(-c2cnc3ccc(-c4ccncc4)nn23)c1,"binding, competition with immobilised ligand",5 µM,34
Cc1cc(NC(=O)c2cccc(S(F)(F)(F)(F)F)c2)cc(-n2ccn3nc(-c4cccnc4)cc23)c1,"cell-free assay, competition with immobilised ligand",1 µM,100
CC1CCCN1c1nccc(-c2cnn3ncccc23)n1 (stereo not shown),binding,1 µM,100
O=C(c1ccc(Nc2nccc(-c3cc4ccccc4s3)n2)cc1)N1CCC(N2CCCC2)CC1,"binding, competition with immobilised ligand",1 µM,7.2
Nc1ncc2c(n1)-c1c([nH]c3ccc(C#CC4CC4)cc13)CCCC2,"binding, competition with immobilised ligand",1 µM,89
Cc1noc([C@H]2C[C@@H](c3ccc(C(F)(F)F)cc3)CN(C(=O)N3CCS(=O)(=O)C3)C2)n1,"cell-free assay, competition with immobilised ligand",1 µM,100
CN(CCCC(F)(F)F)c1nccc(-c2cnn3ncccc23)n1,binding,1 µM,85
O=C(NS(=O)(=O)c1ccc(NCC2CCOCC2)c([N+](=O)[O-])c1)c1ccc(N2CCN(Cc3ccc(C(F)(F)F)cc3-c3ccc(Cl)cc3)CC2)cc1Oc1cnc2[nH]ccc2c1,"cell-free assay, competition with immobilised ligand",1 µM,100
c1cnn2ncc(-c3ccnc(N4CCC45COC5)n3)c2c1,binding,1 µM,51
Cc1cnc(Nc2ccc(C(=O)N3CCC(N4CCCC4)CC3)cc2)nc1-c1cc2ccccc2s1,"binding, competition with immobilised ligand",1 µM,7.3
CC(=O)N1CCC(c2ccc(C(=O)NC3=NCCN3)cc2C(F)(F)F)CC1,"cell-free assay, competition with immobilised ligand",1 µM,100
